Source: PubChem
Hits are enriched below; roughly 4% of the tested compounds scored in any of these assays.
Mdm2-MdmX inh: inhibitors of human Mdm2-MdmX association, primary screen, cell-based, luminescence, split luciferase, SaOS-2, uHTS; SaOS-2 split-luciferase Mdm2/MdmX complementation; AID 485346, 2010; actives 3% (n = 330,000); inhibition, % at 8 µM;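 active means inhibition of at least 50% at 8 µM in the primary screen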
Target sequence (O15151 whole entry, looked up): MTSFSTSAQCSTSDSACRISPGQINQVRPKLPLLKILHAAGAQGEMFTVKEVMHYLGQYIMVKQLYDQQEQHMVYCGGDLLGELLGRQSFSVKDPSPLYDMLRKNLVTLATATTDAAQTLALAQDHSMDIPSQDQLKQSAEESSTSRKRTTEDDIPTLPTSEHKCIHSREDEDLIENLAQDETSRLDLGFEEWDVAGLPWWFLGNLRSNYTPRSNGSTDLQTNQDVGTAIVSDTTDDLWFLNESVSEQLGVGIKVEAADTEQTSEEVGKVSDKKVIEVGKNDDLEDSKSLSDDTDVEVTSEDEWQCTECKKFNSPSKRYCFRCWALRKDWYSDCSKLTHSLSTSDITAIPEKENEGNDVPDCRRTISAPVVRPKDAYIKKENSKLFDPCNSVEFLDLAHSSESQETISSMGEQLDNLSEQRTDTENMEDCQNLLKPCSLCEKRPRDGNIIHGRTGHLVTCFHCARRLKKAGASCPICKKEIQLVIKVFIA
Target sequence (Q00987 whole entry, looked up): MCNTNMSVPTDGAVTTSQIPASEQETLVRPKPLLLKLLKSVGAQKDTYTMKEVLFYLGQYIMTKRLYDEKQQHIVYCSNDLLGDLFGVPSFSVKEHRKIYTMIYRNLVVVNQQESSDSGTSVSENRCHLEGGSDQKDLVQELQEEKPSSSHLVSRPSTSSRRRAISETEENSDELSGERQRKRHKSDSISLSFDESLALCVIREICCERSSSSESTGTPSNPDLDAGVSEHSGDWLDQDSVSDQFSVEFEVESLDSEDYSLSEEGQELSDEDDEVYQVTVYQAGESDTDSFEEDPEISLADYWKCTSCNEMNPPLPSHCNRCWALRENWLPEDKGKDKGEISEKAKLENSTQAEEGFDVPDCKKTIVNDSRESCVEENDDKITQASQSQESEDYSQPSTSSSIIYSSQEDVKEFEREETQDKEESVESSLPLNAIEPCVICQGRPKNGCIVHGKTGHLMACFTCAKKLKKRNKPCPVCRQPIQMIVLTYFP
Exocytosis inh: LAMP-1 surface exposure blockers, TALL-104 cells – cell-based, flow cytometry, MLPCN library, primary screen. TALL-104 LAMP-1 surface exposure; cells stimulated with thapsigargin and PMA. inhibition, % at 10 µM. actives 0.66% (n = 360,000). AID 651702, 2012;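 active means inhibition above about 55%, limit read from the data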
XBP1 UPR activ: activators of adaptive XBP1 UPR arm, primary screen, cell-based, CHO-XBP1 luciferase reporter, luminescence, uHTS; actives 0.33% (n = 330,000); IRE1-XBP1 UPR activation; percent of tunicamycin response, DMSO as zero; activation, % at 20 µM;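 active means versus positive control, 20 µM dose yields 30% or more activation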;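 further: 100% = tunicamycin at 10 µg/mL and 0% = DMSO only wells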
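Assay system: IRE1-XBP1 luciferase reporter CHO line. Input: 1000 cells/well. Buffer or medium: F12 with 10% serum. Doses: 20 µM, 1% DMSO. Times: overnight seeding at 37 °C, 6 h compound treatment at 37 °C. Technique: Steady-Glo luciferase glow luminescence, 10 min after reagent addition.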
CHOP UPR activ: activators of apoptotic CHOP UPR arm, primary screen, cell-based, CHO-CHOP luciferase reporter, luminescence, uHTS | activation, % at 10 µM | actives 0.34% (n = 330,000) | UPR activation; percent of tunicamycin response over DMSO baseline | AID 449763, 2010;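 active means at 10 µM dose, activation of 40% or more, normalized to positive control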;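 further: 100% = tunicamycin at 10 µg/mL and 0% = DMSO alone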
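measured by = luciferase luminescence | assay system = CHO-CHOP cells, stable luciferase reporter of PERK-eIF2a-CHOP signalling | amount = 500 reporter cells seeded per well | timing = 6 h compound exposure at 37 °C after overnight seeding | controls = positive tunicamycin 10 µg/mL, negative DMSO alone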
ABHD5 PLIN5 PPI: ABHD5-PLIN5 interaction inhibitors, primary screen, cell lysate, split luciferase complementation, luminescence | Perilipin-5 (Homo sapiens) + 1-acylglycerol-3-phosphate O-acyltransferase ABHD5 (Homo … | Split G. princeps luciferase complementation, 4 h | inhibition, % at 4 µM | actives 0.78% (n = 360,000) | AID 602281, 2012;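 active means inhibition above the mean inhibition across every tested compound plus 3 SD, cut at about 22% in these data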;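 further: 0% = DMSO only wells and the 100% control is not disclosed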
Mdm2-MdmX conf: Mdm2-MdmX complex disruptors, retested hits, confirmation, luminescence, single concentration; shares compounds with Mdm2-MdmX inh; Mdm2-MdmX binding, luminescent assay; inhibition, % at 8 µM; actives 55% (n = 10,000); AID 489028, 2010; in the data active means inhibition above about 40%
FLuc counter: full-length luciferase signal inhibition, confirmation, counter-screen for Mdm2/MdmX interaction inhibitor project, cell-based, single concentration, SaOS-2; shares compounds with Mdm2-MdmX inh; SaOS-2 full-length luciferase counterscreen, luminescence; inhibition, % at 8 µM; actives 77% (n = 6,200);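 active means mean inhibition at 8 µM reaching about 37%, which flags the compound as non-specific, limit read from the data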;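 further: p53-null SaOS-2 cells with luciferase driven by a doxycycline-inducible promoter; compound on cells about two nights before reading with doxycycline added after day one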
* = called active by the depositor; x = no result given.

SMILES	Mdm2-MdmX inh	Exocytosis inh	XBP1 UPR activ	CHOP UPR activ	ABHD5 PLIN5 PPI	Mdm2-MdmX conf	FLuc counter
CC(C)N(CC(=O)Nc1ccc(Cl)cc1C(F)(F)F)C(=O)CCl	63*	1	-3	3	16	11	x
CCc1ccccc1NC(=O)CN1CCN(C(=O)CNC(=O)c2ccc(-c3ccccc3)cc2)CC1	50*	-2	-1	1	4	25	x
Cc1cccc(NC(=O)CCS(=O)(=O)c2cccc3nonc23)c1C	-8	-16	5	2	4	x	x
COc1cccc(C2CC(c3c(-c4ccccc4)c4cc(Cl)ccc4[nH]c3=O)=NN2S(C)(=O)=O)c1OC (centres undefined)	50*	10	-3	6	4	32	69*
COc1cccc(OCCNc2cc(N3CCOCC3)ccc2[N+](=O)[O-])c1	5	-6	6	2	7	x	x
Cc1nc2c(-c3ccc(F)cc3)cnn2c(N)c1-c1ccc(F)cc1	61*	-15	6	5	-8	47*	144*
Cc1ccc(S(=O)(=O)N2CCN(C(=O)CC(C)n3nc(C)c(Cl)c3C)CC2)cc1 (centres undefined)	15	13	14	1	6	x	x
O=C(NC1CCN(C(=O)Nc2ccccc2)CC1)C1CCCCC1	15	0	-1	-2	3	x	x
CCOC(=O)N1CCc2c(sc(NC(=O)c3ccc(Cl)s3)c2C(N)=O)C1	55*	x	27	13	x	21	x
CC(NCc1cccc(OCc2ccccc2)c1)C(O)c1ccccc1 (centres undefined)	20	-3	-2	2	14	x	x
Cc1ccc(C)c(NC(=S)NC(NC(=O)/C=C/c2ccccc2)C(Cl)(Cl)Cl)c1 (centres undefined)	81*	2	14	24	-5	74*	31
O=C(Cc1ccc(Cl)cc1)NN1C(=O)c2ccccc2C1=O	-16	-2	0	0	2	x	x
Cc1ccc2nc(-c3ccccc3)cn2c1	67*	-3	-17	-11	-2	58*	32
CCCOc1c(OC)cccc1C1CC(=O)Nc2cc3c(cc21)OCCO3 (centres undefined)	52*	-1	-4	-1	-3	55*	68*
CCCCCCCNC(=O)C1(CC2CC(c3cccc(Br)c3)=NO2)CCNCC1 (centres undefined)	100*	-2	14	7	17	85*	60*
Cc1cc(NC(=O)Cc2ccccc2)nc2c1c(=O)oc1ccccc12	74*	-4	26	21	2	32	x
CNc1nc(Nc2ccc(C)cc2C)c2sccc2n1	x	0	x	x	7	x	x
N#Cc1ccccc1NC(=O)CSc1nnc(-c2ccccc2)n1-c1ccccc1	23	-2	-1	-2	1	x	x
COc1ccccc1NC(=O)Cn1nnc(-c2ccccc2NC(=O)c2cnccn2)n1	52*	-11	3	2	-13	17	x
CCOC(=O)c1ccc(Oc2cc(C)nc(SC)n2)cc1	56*	-3	2	1	-3	58*	49*
Cc1ccc(CNC(=O)c2ccc(N3CCC4(CC3)CC(c3ccccc3)=NO4)c(N)c2)cc1	55*	0	5	3	-7	0	x
CCN(CC)CCN1C(=O)c2ccccc2NC1c1cc(OC)c(OC)c(OC)c1 (centres undefined)	-1	0	0	-1	3	x	x
COc1cc(/C=N/Nc2nc(-c3ccc(S(=O)(=O)N(C)C)cc3)cs2)ccc1O	82*	16	-3	9	5	56*	81*
CC[C@@H](C)[C@@H]1CN([C@@H](CN2CCC[C@H]2CN2C(N)=NC[C@H]2CC(C)C)C(C)C)C(=N)N1CCc1ccc(Cl)c(Cl)c1	3	0	-2	0	13	x	x
O=C(/C=C/c1cccc([N+](=O)[O-])c1)NCc1cccnc1	24	-2	-4	-4	-2	x	x
SMILES	Mdm2-MdmX inh	Exocytosis inh	XBP1 UPR activ	CHOP UPR activ	ABHD5 PLIN5 PPI	Mdm2-MdmX conf	FLuc counter
Cc1nn2c(=O)cc(CSc3ccccc3NC(=O)c3ccccc3)nc2s1	-11	1	0	3	-12	x	x
Cc1c(Cc2ccccc2)c(=O)oc2cc(OCc3nn[nH]n3)ccc12	7	-1	-3	0	8	x	x
CC(=O)N1C(=O)c2cccc3cccc(c23)C(=O)N1C(C)=O	-8	x	-4	-2	x	x	x
CCOC(=O)C(C)(C)N(Cc1cccc(C)c1)S(=O)(=O)c1ccc(Cl)c([N+](=O)[O-])c1	57*	-1	0	15	-9	16	x
COC(=O)c1sccc1NC(=O)Nc1ccc(Cl)c(Cl)c1	13	-6	2	4	2	x	x
Cn1c(=O)[nH]c(=O)c2c1nc(N1CCN(c3ccccc3)CC1)n2CCSc1ncccn1	54*	-7	3	4	11	24	x
CN1C(=O)N(C)C2(c3ccccc3)Nn3c(s/c(=C/c4ccccc4)c3=O)=NC12c1ccccc1 (centres undefined)	7	0	-1	-4	5	x	x
Cn1cc(/C=N/NC(=O)c2cccc([N+](=O)[O-])c2)c2ccccc21	61*	-1	9	5	1	-8	x
Cc1nn(-c2ccccc2)c(C)c1C(=O)Nc1ccc(N2CCOCC2)cc1	-6	7	0	0	0	x	x
Cc1ccc(N(C)S(=O)(=O)c2cccc(C(=O)N(C)Cc3cnn(-c4ccccc4)c3)c2)cc1	66*	3	-5	-2	-8	47*	96*
O=C(O)CCc1ccc(-c2cccs2)n1NC(=O)c1ccc(Cl)cc1	-16	0	-4	3	2	x	x
CC(=O)c1c(C)[nH]c(C(=O)CSc2nnc(-c3cccs3)n2Cc2ccccc2)c1C	18	-1	1	5	-4	x	x
CC1CC2(C)Oc3ccccc3CC2C(C)C1CNCCCN(C)C (centres undefined)	97*	44	3	2	17	100*	55*
COc1cc(-c2nc3ccc(N4CCN(C)CC4)cc3[nH]2)cc(OC)c1OC	79*	0	2	1	-1	65*	73*
Cc1ccc(S(=O)(=O)N2CCOCC2)cc1C(=O)c1nccn1C	11	-5	-6	-2	-3	x	x
Cc1[nH]nc2c1C(c1ccco1)C(C#N)=C(N)O2 (centres undefined)	-2	-1	1	1	7	x	x
